From ChEMBL document CHEMBL4014346, “Lead Optimization Generates CYP11B1 Inhibitors of Pyridylmethyl Isoxazole Type with Improved Pharmacological Profile for the Treatment of Cushing's Disease” (J Med Chem, 2017)

How the values were obtained:
[1] = target: T1, Cytochrome P450 11B1, mitochondrial (Rattus norvegicus, UniProt P15393); assay: Inhibition of rat CYP11B1 expressed in hamster V79MZ cells using [1,2-3H]-11-deoxycorticosterone as substrate after 6 hrs by HPLC analysis; format: cell-based
T1 sequence (P15393 whole entry): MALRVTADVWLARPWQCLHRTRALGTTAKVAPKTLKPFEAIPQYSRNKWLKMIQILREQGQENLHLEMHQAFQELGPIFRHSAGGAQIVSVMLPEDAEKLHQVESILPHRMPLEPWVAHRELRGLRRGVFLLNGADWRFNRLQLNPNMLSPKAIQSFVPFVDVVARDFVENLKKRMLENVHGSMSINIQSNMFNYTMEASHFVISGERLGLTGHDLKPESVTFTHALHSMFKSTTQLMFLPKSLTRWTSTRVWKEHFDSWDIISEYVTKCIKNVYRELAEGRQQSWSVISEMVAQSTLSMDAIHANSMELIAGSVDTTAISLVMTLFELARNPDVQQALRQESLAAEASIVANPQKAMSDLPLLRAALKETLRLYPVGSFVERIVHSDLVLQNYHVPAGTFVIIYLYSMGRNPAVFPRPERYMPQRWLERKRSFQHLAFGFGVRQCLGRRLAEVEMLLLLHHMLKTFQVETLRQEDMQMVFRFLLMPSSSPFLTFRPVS
How it was run: (§1)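 V79MZ cells expressing recombinant human CYP11B1 or CYP11B2, or rat CYP11B1, incubated with [1,2-³H]-11-deoxycorticosterone (100 nM) and inhibitor over a range of concentrations; ketoconazole as reference.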

[2] = target: T2, CYP2B6 (Homo sapiens, UniProt P20813); assay: Inhibition of recombinant human CYP2B6 expressed in baculovirus infected insect cell microsomes at 1 uM relative to control; format: ADME
T2 sequence (P20813 whole entry): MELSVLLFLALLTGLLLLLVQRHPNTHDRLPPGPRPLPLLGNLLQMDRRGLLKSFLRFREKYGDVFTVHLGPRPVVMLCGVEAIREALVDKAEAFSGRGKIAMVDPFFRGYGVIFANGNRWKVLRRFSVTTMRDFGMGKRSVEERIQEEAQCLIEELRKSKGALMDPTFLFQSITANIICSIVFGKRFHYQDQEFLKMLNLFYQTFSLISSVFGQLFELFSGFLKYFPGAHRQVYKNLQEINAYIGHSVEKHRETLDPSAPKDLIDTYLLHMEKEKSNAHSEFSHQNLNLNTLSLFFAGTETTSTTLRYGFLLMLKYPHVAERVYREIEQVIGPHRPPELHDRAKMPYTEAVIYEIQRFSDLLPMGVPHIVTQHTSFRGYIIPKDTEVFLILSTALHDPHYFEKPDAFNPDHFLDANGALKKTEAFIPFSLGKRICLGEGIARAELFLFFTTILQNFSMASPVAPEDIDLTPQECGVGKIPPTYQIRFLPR
How it was run: (§2)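 Recombinant human CYP1A2, 2B6, 2C9, 2C19, 2D6 and 3A4 in baculovirus-infected insect-cell microsomes, assayed per kit instructions; test compound at 1 µM, percent inhibition.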

[3] = target: T3, CYP17A1 (Homo sapiens, UniProt P05093); assay: Inhibition of human CYP17A1 expressed in Escherichia coli membranes at 2 uM using [3H]-progesterone as substrate after 30 mins in presence of NADPH by HPLC analysis relative to control; format: ADME, cell membranes; settings: Escherichia coli membranes expressing human CYP17A1, probe [3H]-progesterone
T3 sequence (P05093 whole entry): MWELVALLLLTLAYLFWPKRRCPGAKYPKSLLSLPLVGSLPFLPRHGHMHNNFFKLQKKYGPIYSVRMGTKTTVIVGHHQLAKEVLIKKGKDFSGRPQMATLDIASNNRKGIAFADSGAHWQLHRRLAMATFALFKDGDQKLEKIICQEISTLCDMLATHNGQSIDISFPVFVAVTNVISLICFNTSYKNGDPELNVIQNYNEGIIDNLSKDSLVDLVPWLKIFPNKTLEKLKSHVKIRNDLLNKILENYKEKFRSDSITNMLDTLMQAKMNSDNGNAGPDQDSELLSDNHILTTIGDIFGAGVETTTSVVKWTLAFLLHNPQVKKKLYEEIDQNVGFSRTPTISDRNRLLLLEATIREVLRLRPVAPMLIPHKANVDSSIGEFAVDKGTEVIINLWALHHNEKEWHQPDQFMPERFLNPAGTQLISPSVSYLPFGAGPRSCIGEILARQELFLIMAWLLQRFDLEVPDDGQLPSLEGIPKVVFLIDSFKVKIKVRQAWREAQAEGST
How it was run: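 Human CYP17A1 expressed in E. coli; [³H]-progesterone (25 µM) as substrate with NADPH cofactor; test compounds at 2 µM; abiraterone and ketoconazole as references.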

[4] = tested on: Salmonella typhimurium; assay: Mutagenicity in Salmonella typhimurium TA7001/7002/7003/7004/7005/7006 up to 100 uM by Ames 2 assay; format: toxicity; settings: salmonella enterica subsp. enterica serovar typhimurium
How it was run: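 AMES II kit with Salmonella typhimurium TA98 and TA7001–TA7006, run with or without rat liver S9 fraction according to the kit instructions.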

[5] = target: T4, Cytochrome P450 11B2, mitochondrial (Homo sapiens, UniProt P19099); assay: Inhibition of human CYP11B2 expressed in hamster V79MZ cells using [1,2-3H]-11-deoxycorticosterone as substrate after 6 hrs by HPLC analysis; format: ADME, cell-based; how it was run: as §1
T4 sequence (P19099 whole entry): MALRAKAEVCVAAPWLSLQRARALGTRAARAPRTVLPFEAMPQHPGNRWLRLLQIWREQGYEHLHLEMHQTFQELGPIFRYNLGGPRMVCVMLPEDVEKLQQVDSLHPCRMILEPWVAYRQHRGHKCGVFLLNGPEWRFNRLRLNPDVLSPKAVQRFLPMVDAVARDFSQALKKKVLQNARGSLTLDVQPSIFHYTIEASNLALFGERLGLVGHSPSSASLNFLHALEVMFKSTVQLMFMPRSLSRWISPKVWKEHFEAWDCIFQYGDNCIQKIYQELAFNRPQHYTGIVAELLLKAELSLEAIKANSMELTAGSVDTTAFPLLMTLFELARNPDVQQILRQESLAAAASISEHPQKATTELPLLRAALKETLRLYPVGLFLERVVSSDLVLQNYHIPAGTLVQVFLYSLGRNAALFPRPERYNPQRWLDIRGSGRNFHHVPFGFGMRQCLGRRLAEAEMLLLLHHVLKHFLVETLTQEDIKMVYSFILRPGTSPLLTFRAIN

[6] = Half life in human liver S9 fractions at 1 uM in presence of NADPH/UDPGA by LC-MS/MS analysis; format: ADME
How it was run: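 Samples taken at 0, 5, 15 and 60 min, stopped with cold acetonitrile containing internal standard. Remaining parent measured by LC-MS/MS.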

[7] = target: CYP2D6 (Homo sapiens, UniProt P10635); assay: Inhibition of recombinant human CYP2D6 expressed in baculovirus infected insect cell microsomes at 1 uM relative to control; format: ADME; how it was run: as §2
[8] = Cytotoxicity against HEK293 cells assessed as reduction in cell viability after 66 hrs by MTT assay; format: cell-based; settings: human
How it was run: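 HEK293 cells seeded at 2x10⁵ per well; 4 h later, compound added at 100–6.25 µM in quadruplicate in 1% DMSO. MTT read-out at 570 nm after 66 h against vehicle control; IC20 derived by curve fitting.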

Sequence of CYP2D6 (P10635 whole entry): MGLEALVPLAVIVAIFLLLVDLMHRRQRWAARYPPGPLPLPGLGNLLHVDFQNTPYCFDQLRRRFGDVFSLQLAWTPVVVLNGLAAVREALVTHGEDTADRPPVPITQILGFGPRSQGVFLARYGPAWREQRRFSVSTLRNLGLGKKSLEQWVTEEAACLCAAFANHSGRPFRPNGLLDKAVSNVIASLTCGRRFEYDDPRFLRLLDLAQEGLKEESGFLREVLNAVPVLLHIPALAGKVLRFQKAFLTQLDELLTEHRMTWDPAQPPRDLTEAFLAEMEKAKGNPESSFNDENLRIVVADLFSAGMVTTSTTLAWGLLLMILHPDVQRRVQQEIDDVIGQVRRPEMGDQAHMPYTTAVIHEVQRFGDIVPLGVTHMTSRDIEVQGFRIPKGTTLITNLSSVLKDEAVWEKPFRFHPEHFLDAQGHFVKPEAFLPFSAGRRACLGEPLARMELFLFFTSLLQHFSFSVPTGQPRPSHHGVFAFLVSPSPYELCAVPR

Row | Structure (SMILES) | IC50 [1] [µM] | inhibition at 1 µM [2] [%] | inhibition at 0.5 h, 2 µM [3] [%] | Activity [4] | IC50 [5] [µM] | half-life at 1 µM [6] [h] | inhibition at 1 µM [7] [%] | IC20 at 66 h [8] [µM]
1 | Cc1cncc(Cc2cc(-c3ccccc3)no2)c1 | 4 | 3 | ≤ 9 | Non-Toxic | 0.082 | 2.42 | 0 | 28
2 | COc1cncc(Cc2cc(-c3ccccc3)no2)c1 | 1.8 | 19 | ≤ 9 | Non-Toxic | 0.027 | 2.08 | 8 | 42
